ChEMBL document CHEMBL1150820, “New macrolides and furan carboxylic acid derivative from the sponge-derived fungus Cladosporium herbarum” (2001)
Calls of active or inactive are those of the source. The rule behind the calls is not given here.

Key:
Staphylococcus aureus [1] = assay: Antibacterial activity against Staphylococcus aureus ATCC 25923; format: functional, organism-based
Summary of the method: (§1)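 Agar plate diffusion: 5.5 mm susceptibility disks loaded with 5 µg pure compound (1 mg for crude extracts) placed on agar plates seeded with the test organism (B. subtilis 168, S. aureus ATCC 25923, E. coli ATCC 25922 or C. albicans); inhibition zones read after 24 h incubation at 37 °C.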

Escherichia coli [2] = assay: Antibacterial activity against Escherichia coli ATCC 25922; format: functional, organism-based; summary of the method: as §1
Bacillus subtilis [3] = assay: Antibacterial activity against Bacillus subtilis 168; format: functional, organism-based; conditions: subsp. subtilis str. 168; summary of the method: as §1
Candida albicans = assay: Antifungal activity against Candida albicans at 5 ug after 24 hrs by agar plate diffusion assay; format: functional, organism-based; summary of the method: as §1
Staphylococcus aureus [4] = assay: Antibacterial activity against Staphylococcus aureus ATCC 25923 at 5 ug after 24 hrs by agar plate diffusion assay; format: functional; conditions: ATCC 25923, 24 h, read-out: IZ; summary of the method: as §1
Escherichia coli [5] = assay: Antibacterial activity against Escherichia coli ATCC 25922 at 5 ug after 24 hrs by agar plate diffusion assay; format: functional, organism-based; summary of the method: as §1
Bacillus subtilis [6] = assay: Antibacterial activity against Bacillus subtilis 168 at 5 ug after 24 hrs by agar plate diffusion assay; format: functional; conditions: subsp. subtilis str. 168, 24 h, read-out: IZ; summary of the method: as §1

Structure (SMILES) | Activity (Staphylococcus aureus [1]) | Activity (Escherichia coli [2]) | Activity (Bacillus subtilis [3]) | inhibition zone (IZ) (Candida albicans) | zone of inhibition at 5 µg/disc (Staphylococcus aureus [4]) [mm] | inhibition zone (IZ) (Escherichia coli [5]) | zone of inhibition at 5 µg/disc (Bacillus subtilis [6]) [mm]
CC1CCCCCC(O)C(=O)C(SC2CC(=O)OC(C)CCCCCC(O)C2=O)CC(=O)O1 (centres undefined) | inactive | inactive | inactive | – | – | – | –
COC(=O)C(O)CSC1CC(=O)OC(C)CCCCCC(O)C1=O (centres undefined) | inactive | inactive | inactive | – | – | – | –
CC(=O)OCc1ccc(C(=O)O)o1 [ACETYL SUMIKI'S ACID] | – | – | – | inactive | 7 | inactive | 7
O=C(O)c1ccc(CO)o1 [SUMIKI'S ACID] | – | – | – | inactive | 7 | inactive | 7
